The nature of the data set: Toxicity liver stage against HepG2, at 10uM. In kind it is cell-based. Set-up: test concentration 10 uM, cell line HepG2-A16-CD81EGFP. Particulars: human, HepG2-A16-CD81EGFP cells; read-out: INHIBITION
The gist of the method: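 Uninfected HepG2-A16-CD81EGFP cells, 3 × 10^3 per well, 1536-well, plated on prespotted compound at 10 μM final, parasite-free screening media added to match infected plates; puromycin 10 μM positive, DMSO 0.5% negative; run in parallel with 48 h PbLuc assay at 37 °C, 5% CO2; viability by CellTiter-Glo luminescence, normalized to controls.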
For the compound `NS(=O)(=O)c1cccnc1Nc1c(Cl)cccc1Cl`, the cytotoxicity at 10 µM is -11.8%. For the compound `COCCOc1ccc(-c2noc([C@@H]3CCCN3)n2)cn1`, the cytotoxicity at 10 µM was -4.34%. Consider `CN(C)c1ccc(-c2noc([C@@H]3CCCN3)n2)cn1`, for which the cytotoxicity at 10 µM turned out to be 1.73%. With `Cc1ccccc1CN1C[C@@H]2OCC(=O)N(CC(N)=O)[C@@H]2C1` the figure was -4.87%; with `Cc1ccc(N2C(=O)N[C@@H]3CCN(C(=O)C4CCCC4)[C@@H]3C2=O)cc1`, 0.199%.

On to `Cc1cc(Cl)ccc1-n1ncc(C(=O)NCC2COC(C)(C)O2)c1N` (stereo unspecified), for which the cytotoxicity at 10 µM is -2.25%.

With `O=c1n(Cc2ccccc2F)nc2ncccn12`, the cytotoxicity at 10 µM was -4.49%.

On to `CC(=O)Nc1ccc(SCCCC(=O)NCC2CCCO2)nn1` (stereo unspecified), for which the cytotoxicity at 10 µM is -8.67%. Regarding `Cc1nc(NC(=O)c2c3c(nn2C2CCS(=O)(=O)C2)CCC3)sc1C` (stereo unspecified), the cytotoxicity at 10 µM was -4.57%. For `O=C(Nc1c(F)cccc1F)N1CC(c2nc(C3CC3)no2)C1`, the cytotoxicity at 10 µM was -1.65%. In the case of `CN(C)S(=O)(=O)NCC(Cc1cccc(F)c1)N1CCNC1=O` (stereo unspecified), the cytotoxicity at 10 µM was -3.55%.

Regarding `c1coc(CN2CCC3(CC2)CC(N2CCCC2)CO3)c1` (stereo unspecified), the cytotoxicity at 10 µM was -11.9%. With `O=S(=O)(c1cccc(Cl)c1)N1C[C@@H]2CCN[C@@H]2C1`, the cytotoxicity at 10 µM is -0.331%. `CN(C)C(=O)N1CCN(c2ccc3ccc(C(=O)NC4CC4)cn23)CC1`: the cytotoxicity at 10 µM turned out to be 6.53%. The value for `CN(C)C(=O)N1CC[C@@H](O)[C@@H]1Cc1ccccc1` was 3.14%; that for `COCCN1C(=O)C2(CCC(C(=O)Nc3cccc(C)c3)CC2)N=C1C` (stereo unspecified) was 9.76%. As for `O=C(Nc1ccccc1)C1CN(C(=O)c2cccs2)CC12CCOCC2` (stereo unspecified), the cytotoxicity at 10 µM was -2.13%. Turning to `COCCNc1nc(NCCc2ccccc2)nc2nccnc12`, the cytotoxicity at 10 µM was found to be 9.97%. Take `O=C(NCC(O)c1cccs1)c1cccc(Cl)c1` (stereo unspecified): the cytotoxicity at 10 µM is -17.8%. `Cc1cnc2n(c1=O)CC(C(=O)NC1CC1)CS2` (stereo unspecified): the cytotoxicity at 10 µM is -18.3%. The value for `Cn1cccc1C(=O)N1CCc2ncc(Cn3cccn3)n2CC1` was -5.2%; that for `Cc1nn(C)c(C)c1NC(=O)CCn1ncc2ccc(Cl)cc21` was 7.38%; that for `CC(C)NC(=O)c1n[nH]c(-n2cnnc2)n1` was 1.08%. Turning to `Cc1nc(C)c(C(=O)N2CCc3nnc(C4CCCN4C)n3CC2)s1` (stereo unspecified), the cytotoxicity at 10 µM is -4.34%. The value for `O=C(c1ccncc1F)N1CCOC(c2cccc(O)c2)C1` (stereo unspecified) was -4.97%. `COc1ccc(C)cc1C1(CNc2cn[nH]c(=O)c2Cl)CCOCC1`: the cytotoxicity at 10 µM is -6.65%. Consider `COCCS(=O)(=O)NC(C)c1cccc(-n2cccn2)c1` (stereo unspecified), for which the cytotoxicity at 10 µM was 3.36%.

Take `CCC(NC(=O)c1ccc(OC)nn1)c1nc(C(F)(F)F)cs1` (stereo unspecified): the cytotoxicity at 10 µM was -3.41%. As to `COCC(O)CNc1cncc(Br)c1` (stereo unspecified), the cytotoxicity at 10 µM was -2.52%. Turning to `O=C(c1ccc[nH]1)N1CCN(C(c2ccccc2)C(F)(F)F)CC1` (stereo unspecified), the cytotoxicity at 10 µM was found to be 8.3%.

In the case of `COc1ccc(C(=O)NC2COc3ccccc3C2)cc1OCC(=O)O` (stereo unspecified), the cytotoxicity at 10 µM is -2.18%. The value for `CC(C(=O)N1CCCCC1)N1CCN(c2ncc(Cl)cn2)CC1` (stereo unspecified) was -4.79%; that for `O=C(NCc1ccc(Br)cc1)C1(O)CCSCC1` was -3.59%. As for `Clc1cccc(C(CNc2ncccn2)N2CCOCC2)c1` (stereo unspecified), the cytotoxicity at 10 µM was 4.55%. The value for `Cc1nn(C)c(C)c1C(C)NCc1ccsc1` (stereo unspecified) was 5.42%; that for `O=C(c1ccc(SC(F)(F)F)cc1)N1CCOCC1c1ncon1` (stereo unspecified) was -0.449%. Regarding `CCOC(=O)C1CCN(C(=O)CN2CCCC2c2cc(C)no2)CC1` (stereo unspecified), the cytotoxicity at 10 µM is 8.32%. For `CC(=O)CC(C)(C)NC(=O)CCN(C)Cc1ccc(Cl)s1`, the cytotoxicity at 10 µM amounted to 7.35%. In the case of `Cc1noc(CN2CCN(CCO)CC2)n1`, the cytotoxicity at 10 µM was 2.17%. The value for `O=C1CN(c2ccc(CNC(=O)c3cccnc3O)cc2F)CCN1` was 5.04%; that for `CC1Cc2ccccc2N1Cc1occc1C(=O)O` (stereo unspecified) was 0.995%; that for `CCc1nn(C)c(CC)c1CNC(=O)Nc1cccc([S+](C)[O-])c1` (stereo unspecified) was -1.01%. Turning to `O=C(CCn1cncn1)Nc1ccc(F)cc1OCC1CC1`, the cytotoxicity at 10 µM was -2.58%. The value for `Cc1ccc(NC(=O)CNc2ccn(CC(N)=O)n2)c(Cl)c1` was 4.44%; that for `Cc1cc(NC(=O)N(C)C2CCN(c3ccccc3F)C2=O)n(C)n1` (stereo unspecified) was -7.52%; that for `CSCCC(NC(N)=O)C(=O)NCc1c(C)nn(-c2ccccc2)c1C` (stereo unspecified) was 8.15%. With `O=C(NCC1CCCCO1)c1ccc(-c2ccco2)[nH]c1=O` (stereo unspecified), the cytotoxicity at 10 µM was -3.06%. The value for `CN(CC(F)(F)F)C(=O)CNC(=O)Cc1cccc(O)c1` was 5.37%. The value for `Cc1cccn2c(=O)cc(CN3CCCCC3Cn3cncn3)nc12` (stereo unspecified) was 10.7%; that for `OC[C@@H]1CCCN1c1nccc(-c2c[nH]nc2-c2ccncc2)n1` was -4.28%; that for `COCCCN1CC2(CCN(C(=O)c3ccc(=O)n(C)c3)CC2)CC1=O` was -9.69%. As for `CCN(C)C(=O)[C@H]1C[C@@](CC(C)C)(C(=O)OC)N(C)[C@H]1c1cccnc1`, the cytotoxicity at 10 µM is 0.779%.

Take `CN(Cc1cc(-c2ccccc2)no1)C(=O)CNS(C)(=O)=O`: the cytotoxicity at 10 µM was found to be 0.0288%. With `Cc1nn(C)c(C)c1CCC(=O)N1CCN(CCn2cncn2)CC1` the figure was 2.33%. Consider `Cc1cc(-c2cnn(C)c2)ccc1OCC(N)=O`, for which the cytotoxicity at 10 µM turned out to be 2.74%. The value for `OC1(CNCCc2csc(-c3ccncc3)n2)CCCNC1` (stereo unspecified) was -13.2%; that for `COc1ccc2c(C)c(C(=O)NCC3CN(S(C)(=O)=O)CCO3)oc2c1` (stereo unspecified) was 9.52%. For `Cc1nc2c(c(N3CCC(O)(CN4CCCC4)CC3)n1)CCNCC2`, the cytotoxicity at 10 µM was -3.39%. Take `CCC(C)N(Cc1cnc(OC)nc1)Cc1ccsc1` (stereo unspecified): the cytotoxicity at 10 µM is 1.71%.

With `O=C(COc1ccccc1N1CCCC1)N1CCN[C@H]2CS(=O)(=O)C[C@H]21`, the cytotoxicity at 10 µM was -0.687%. As for `CCN(CCn1cccn1)Cc1nc(-c2ccc(C)o2)oc1C`, the cytotoxicity at 10 µM was -4.7%.

Turning to `Cc1cccc(C)c1NC(=O)NCC1CCCN(C2CCOCC2)C1` (stereo unspecified), the cytotoxicity at 10 µM was -5.95%. Consider `CCOC(=O)N1CCC(NC(C)Cc2cc(C)n[nH]2)CC1` (stereo unspecified), for which the cytotoxicity at 10 µM is -2.65%. With `Cc1cc(C)n(-c2ccc(NCCNS(=O)(=O)c3ccccc3)nn2)n1` the figure was -0.771%; with `COc1ccc(NC(=O)c2cc3c([nH]c2=O)CCCC3=O)c(OC)c1`, -0.0455%.

Regarding `Cc1ncsc1CCC(=O)NC1CCN(c2ccc(Cl)nn2)CC1`, the cytotoxicity at 10 µM is -2.5%.

On to `CC(C)C(=O)NCC(=O)N(C)C1CCCN(C2Cc3ccccc3C2)C1` (stereo unspecified), for which the cytotoxicity at 10 µM was -7.79%. On to `CCOc1ccc(-c2ccnc(CC)n2)cc1C(=O)O`, for which the cytotoxicity at 10 µM was -11.1%. On to `CC(=O)N1CCN(Cc2coc(-c3cccc(F)c3)n2)CC1`, for which the cytotoxicity at 10 µM is -3.78%. As for `Cc1cc(CN(C)C2CCCN(Cc3noc(C)n3)C2)no1` (stereo unspecified), the cytotoxicity at 10 µM is 1.46%. Regarding `Cc1cnn(CCNCc2ccccc2F)c1`, the cytotoxicity at 10 µM was -9.54%. In the case of `Cc1cnn(CC2CCCN2C(=O)c2ccc(OCC3CC3)nc2)c1` (stereo unspecified), the cytotoxicity at 10 µM was -9.86%. On to `Fc1cccc(-c2nc(CN3CCCC3Cn3cccn3)co2)c1` (stereo unspecified), for which the cytotoxicity at 10 µM is -11%.

Turning to `COc1cccc(CNc2cc(N3CCCC3CO)ncn2)n1` (stereo unspecified), the cytotoxicity at 10 µM is -12.5%. `COc1nc(C)ccc1CNc1cc(N2CCCC2CO)ncn1` (stereo unspecified): the cytotoxicity at 10 µM is -8.02%. Consider `CCc1[nH]ncc1C(=O)N1CCCC(n2nc(C)cc2C)C1` (stereo unspecified), for which the cytotoxicity at 10 µM is -15.6%. Consider `NS(=O)(=O)c1cccc(CNc2nccc(C(F)(F)F)n2)c1`, for which the cytotoxicity at 10 µM is -11.1%. Take `COc1ccccc1C1(C(=O)N2CCCC(c3cc(C)[nH]n3)C2)CC1` (stereo unspecified): the cytotoxicity at 10 µM is -16.7%. On to `CS(=O)(=O)NCC1CCCN(C(=O)c2ccco2)C1` (stereo unspecified), for which the cytotoxicity at 10 µM is -19.3%. As for `COc1cccc(CN2CCCC2c2c(C)nn(C)c2C)c1` (stereo unspecified), the cytotoxicity at 10 µM was -2.35%. Consider `Cc1nnc(C2Cc3ccccc3CN2Cc2ncc(C(C)(C)C)o2)o1` (stereo unspecified), for which the cytotoxicity at 10 µM turned out to be 10%. With `COc1ccccc1CC1CCCN(CC(=O)N2CCOCC2)C1` (stereo unspecified) the figure was 7.87%; with `CC1CCN(CCCNS(=O)(=O)c2cccc(F)c2)CC1`, -12.3%; with `O=C(CC1CCC2(CC1)CCN(Cc1ccncc1)CC2)N1CCCC1`, 6.72%. Turning to `Cc1cccc(CN2CC[C@H]3[C@@H]2CC(=O)N3CC2CC2)n1`, the cytotoxicity at 10 µM was -4.25%. For `Cn1cccc1C(=O)N1CCCC2(CCN(CCN3CCCC3)C2=O)C1` (stereo unspecified), the cytotoxicity at 10 µM was -10.8%.

For the compound `COC(=O)CN1CC(c2nc(Cc3ccccc3)no2)C1`, the cytotoxicity at 10 µM was -22.9%. As for `Cc1ccc(CN2Cc3nnn(C)c3C(COCC3CC3)C2)o1` (stereo unspecified), the cytotoxicity at 10 µM was -4.7%. With `CC(=O)N1CCCC1c1nnn2cc(NCc3cccnc3)ccc12` (stereo unspecified), the cytotoxicity at 10 µM is 17.1%. With `COc1ccc(CN2C[C@H]3CCC[C@@H](CN(C)C4CC4)[C@H]3C2)cn1`, the cytotoxicity at 10 µM worked out at 4.56%. On to `CS(=O)(=O)c1cccc(C(N)c2ccc(F)c(F)c2)c1` (stereo unspecified), for which the cytotoxicity at 10 µM worked out at 6.62%. As to `CCn1ncc2c1C(COCC1CC1)CN(c1ccncn1)C2` (stereo unspecified), the cytotoxicity at 10 µM came out at 2.74%. Consider `O=C1C[C@@H]2[C@H](CCN2Cc2ccccn2)N1Cc1ccncc1`, for which the cytotoxicity at 10 µM was determined as 4.53%. With `CC(C)c1ccccc1NC(=O)N1C[C@H]2CC[C@@H](C1)N(C)C2=O`, the cytotoxicity at 10 µM is -3%. With `O=C(c1cc(C2CCCCC2)no1)N1C[C@H]2CC(O)C[C@H]2C1` (stereo partly specified) the figure was -3.89%; with `O=c1[nH]c2cn(-c3cccc(Cl)c3)c(=O)n2[nH]1`, 1.35%.

Source of the values: ChEMBL document CHEMBL4513216, “Probing the Open Global Health Chemical Diversity Library for Multistage-Active Starting Points for Next-Generation Antimalarials” (ACS Infect Dis, 2020).
